Measured values taken from ChEMBL document CHEMBL2380254, “Optimization of tocotrienols as antiproliferative and antimigratory leads” (Eur J Med Chem, 2013).

Assays:
Format in all cases: functional
PC-3 = test: Growth inhibition of human PC3 cells assessed as cell growth at 10 uM after 48 hrs by sulforhodamine B assay; conditions: PC-3, 48 h, read-out: Activity
Procedure, shortened: (§1)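 Single-dose NCI-60 screen: adherent cells in RPMI 1640 with 5% FBS were exposed to 10 µM for 48 h at 37 °C after a 24 h preincubation. They were fixed in situ with cold TCA (10% final), stained with 0.4% SRB in 1% acetic acid, solubilized in 10 mM Tris base, and read at 515 nm. Percent growth was taken relative to time-zero and control plates.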

T47D = test: Growth inhibition of human T47D cells after 48 hrs by sulforhodamine B assay
Procedure, shortened: (§2)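 NCI-60 five-dose screen. Cells were grown in RPMI 1640 with 5% FBS and 2 mM L-glutamine, plated at 5000–40,000 cells/well and incubated 24 h before dosing, with T0 plates TCA-fixed. DMSO stocks were diluted to doses of […] and exposed 48 h at 37 °C, 5% CO2. Cells were fixed with cold TCA (final 10%, 60 min, 4 °C), stained with 0.4% SRB in 1% acetic acid for 10 min, solubilized in 10 mM trizma base and read at 515 nm. GI50 is where 100×(T−T0)/(C−T0)=50.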

LOX IMVI = test: Growth inhibition of human LOXIMVI cells assessed as cell growth at 10 uM after 48 hrs by sulforhodamine B assay; conditions: read-out: Activity
Procedure, shortened: (§3)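 NCI-60 single-dose screen at 10 µM: cells in RPMI 1640 with 5% FBS, preincubated 24 h, then exposed 48 h at 37 °C. TCA fixation (16% final for suspension cells), SRB staining, absorbance 515 nm. Percent growth relative to time-zero and untreated control plates; negative values indicate cell kill.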

SNB-19 = test: Growth inhibition of human SNB19 cells after 48 hrs by sulforhodamine B assay; conditions: SNB-19, 48 h; procedure, shortened: as §2
NCI-H522 [1] = test: Growth inhibition of human NCI-H522 cells after 48 hrs by sulforhodamine B assay; conditions: NCI-H522, 48 h
Procedure, shortened: (§4)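 NCI-60 panel cells grown in RPMI 1640 with 5% FBS and 2 mM L-glutamine, seeded at 5000–40,000 cells/well and preincubated 24 h. Five 10-fold dilutions (0.001–100 µM) from DMSO stocks were added for 48 h at 37 °C. Adherent cells were fixed with cold TCA (10% final) for 60 min at 4 °C, stained with 0.4% SRB, and read at 515 nm. GI50 was set where 100×(T−T0)/(C−T0)=50.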

KM12 = test: Growth inhibition of human KM12 cells assessed as cell growth at 10 uM after 48 hrs by sulforhodamine B assay; conditions: KM12, 48 h, read-out: Activity; procedure, shortened: as §3
[2] = Growth inhibition of human NCI-ADR-RES cells after 48 hrs by sulforhodamine B assay; procedure, shortened: as §4
IGROV-1 = test: Growth inhibition of human IGROV1 cells assessed as cell growth at 10 uM after 48 hrs by sulforhodamine B assay; conditions: IGROV-1, 48 h, read-out: Activity; procedure, shortened: as §3
MDA-MB-435 = test: Growth inhibition of human MDA-MB-435 cells after 48 hrs by sulforhodamine B assay; conditions: MDA-MB-435, 48 h; procedure, shortened: as §4
SK-MEL-2 = test: Growth inhibition of human SK-MEL-2 cells assessed as cell growth at 10 uM after 48 hrs by sulforhodamine B assay; conditions: SK-MEL-2, 48 h, read-out: Activity; procedure, shortened: as §1
MDA-MB-468 = test: Growth inhibition of human MDA-MB-468 cells after 48 hrs by sulforhodamine B assay; conditions: MDA-MB-468, 48 h; procedure, shortened: as §4
HCT-15 = test: Growth inhibition of human HCT15 cells after 48 hrs by sulforhodamine B assay; conditions: HCT-15, 48 h
Procedure, shortened: (§5)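 NCI-60 screen: cells in RPMI 1640 with 5% FBS and 2 mM glutamine, 5000–40,000 cells/well, preincubated 24 h. Five concentrations (10-fold dilutions; 100 to 0.001 µM) applied for 48 h at 37 °C. TCA fixation, SRB stain, absorbance at 515 nm. Time-zero plates included; GI50 where 100×(T−T0)/(C−T0)=50.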

MCF7 = test: Growth inhibition of human MCF7 cells assessed as cell growth at 10 uM after 48 hrs by sulforhodamine B assay; conditions: MCF7, 48 h, read-out: Activity; procedure, shortened: as §1
SF-539 = test: Growth inhibition of human SF539 cells assessed as cell growth at 10 uM after 48 hrs by sulforhodamine B assay; conditions: SF-539, 48 h, read-out: Activity; procedure, shortened: as §1
UACC-62 [3] = test: Growth inhibition of human UACC62 cells assessed as cell growth at 10 uM after 48 hrs by sulforhodamine B assay; conditions: UACC-62, 48 h, read-out: Activity
Procedure, shortened: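 Single-dose NCI-60 test at 10 µM. Cells were grown in RPMI 1640 with 5% FBS and 2 mM L-glutamine, preincubated 24 h, with T0 plates TCA-fixed. Exposure was 48 h at 37 °C, 5% CO2. Cells were fixed with cold TCA (final 10%, 4 °C, 60 min), stained with SRB and read at 515 nm. Percent growth was taken relative to T0 and untreated control; negative values denote cell kill.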

NCI-H522 [4] = test: Growth inhibition of human NCI-H522 cells assessed as cell growth at 10 uM after 48 hrs by sulforhodamine B assay; conditions: NCI-H522, 48 h, read-out: Activity; procedure, shortened: as §1
786-0 = test: Growth inhibition of human 786-0 cells after 48 hrs by sulforhodamine B assay; conditions: 786-0, 48 h; procedure, shortened: as §5
NCI-H23 [5] = test: Growth inhibition of human NCI-H23 cells after 48 hrs by sulforhodamine B assay; conditions: NCI-H23, 48 h; procedure, shortened: as §4
[6] = Growth inhibition of human Hs 578T cells after 48 hrs by sulforhodamine B assay; procedure, shortened: as §5
Malme-3M [7] = test: Growth inhibition of human MALME-3M cells assessed as cell growth at 10 uM after 48 hrs by sulforhodamine B assay; conditions: read-out: Activity; procedure, shortened: as §1
SR = test: Growth inhibition of human SR cells after 48 hrs by sulforhodamine B assay
Procedure, shortened: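 Suspension leukemia line in RPMI 1640 with 5% FBS and 2 mM L-glutamine, NCI-60 five-dose format ([…]), 48 h at 37 °C. Settled cells were fixed with 80% TCA (final 16%), stained with SRB and read at 515 nm. GI50 is where 100×(T−T0)/(C−T0)=50, with T0 measured at dosing.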

SF-268 = test: Growth inhibition of human SF268 cells assessed as cell growth at 10 uM after 48 hrs by sulforhodamine B assay; conditions: SF-268, 48 h, read-out: Activity; procedure, shortened: as §1
Malme-3M [8] = test: Growth inhibition of human MALME-3M cells after 48 hrs by sulforhodamine B assay; procedure, shortened: as §4
UACC-62 [9] = test: Growth inhibition of human UACC62 cells after 48 hrs by sulforhodamine B assay; conditions: UACC-62, 48 h; procedure, shortened: as §2
[10] = Growth inhibition of human NCI-ADR-RES cells assessed as cell growth at 10 uM after 48 hrs by sulforhodamine B assay; conditions: read-out: Activity; procedure, shortened: as §1
NCI-H23 [11] = test: Growth inhibition of human NCI-H23 cells assessed as cell growth at 10 uM after 48 hrs by sulforhodamine B assay; conditions: NCI-H23, 48 h, read-out: Activity; procedure, shortened: as §1

Q: What does the source list for `CC(C)=CCC/C(C)=C/CC/C(C)=C/CC[C@]1(C)CCc2c3c(c(C)c(C)c2O1)OCN(CCCCO)C3`?
A: growth at 10 µM (PC-3): 71.8%; GI50 (T47D): > 10 µM; growth at 10 µM (LOX IMVI): -90.5%; GI50 (SNB-19): 3.03 µM; GI50 (NCI-H522 [1]): > 10 µM; growth at 10 µM (KM12): 27.3%; GI50 [2]: > 10 µM; growth at 10 µM (IGROV-1): 48.2%; GI50 (MDA-MB-435): 4.68 µM; growth at 10 µM (SK-MEL-2): 95.8%; GI50 (MDA-MB-468): 2.53 µM; GI50 (HCT-15): 4.8 µM; growth at 10 µM (MCF7): 10.1%; growth at 10 µM (SF-539): 69.6%; growth at 10 µM (UACC-62 [3]): 96.6%; growth at 10 µM (NCI-H522 [4]): 86.7%; GI50 (786-0): > 10 µM; GI50 (NCI-H23 [5]): > 10 µM; GI50 [6]: > 10 µM; growth at 10 µM (Malme-3M [7]): 93.3%; GI50 (SR): 2.47 µM; growth at 10 µM (SF-268): 75.2%; GI50 (Malme-3M [8]): > 10 µM; GI50 (UACC-62 [9]): > 10 µM; growth at 10 µM [10]: 57.5%; growth at 10 µM (NCI-H23 [11]): 93.5%

Q: What does the source list for `CC(C)=CCC/C(C)=C/CC/C(C)=C/CC[C@]1(C)CCc2c3c(cc(C)c2O1)OCN(CCCCCCO)C3`?
A: growth at 10 µM (PC-3): -31.4%; GI50 (T47D): 1.76 µM; growth at 10 µM (LOX IMVI): -90.8%; GI50 (SNB-19): 0.632 µM; GI50 (NCI-H522 [1]): 4.37 µM; growth at 10 µM (KM12): -79.1%; GI50 [2]: 1.13 µM; growth at 10 µM (IGROV-1): -73.7%; GI50 (MDA-MB-435): 0.967 µM; growth at 10 µM (SK-MEL-2): 62.4%; GI50 (MDA-MB-468): 0.629 µM; GI50 (HCT-15): 1.1 µM; growth at 10 µM (MCF7): -90.4%; growth at 10 µM (SF-539): 28.3%; growth at 10 µM (UACC-62 [3]): 75.8%; growth at 10 µM (NCI-H522 [4]): -0.37%; GI50 (786-0): 1.74 µM; GI50 (NCI-H23 [5]): 4.57 µM; GI50 [6]: 0.814 µM; growth at 10 µM (Malme-3M [7]): -50.2%; GI50 (SR): 0.67 µM; growth at 10 µM (SF-268): -80.2%; GI50 (Malme-3M [8]): 6.25 µM; GI50 (UACC-62 [9]): 4.85 µM; growth at 10 µM [10]: -64.1%; growth at 10 µM (NCI-H23 [11]): -22.3%

Q: Which results are given for `CC(C)=CCC/C(C)=C/CC/C(C)=C/CC[C@]1(C)CCc2c3c(cc(C)c2O1)OCN(CCCCCO)C3`?
A: growth at 10 µM (PC-3): 63.7%; GI50 (T47D): 6.17 µM; growth at 10 µM (LOX IMVI): -0.88%; GI50 (SNB-19): 5.99 µM; GI50 (NCI-H522 [1]): 7.08 µM; growth at 10 µM (KM12): 13%; GI50 [2]: 5.89 µM; growth at 10 µM (IGROV-1): 53.1%; GI50 (MDA-MB-435): 5.8 µM; growth at 10 µM (SK-MEL-2): 117%; GI50 (MDA-MB-468): 4.14 µM; GI50 (HCT-15): 6.24 µM; growth at 10 µM (MCF7): -63.6%; growth at 10 µM (SF-539): 95%; growth at 10 µM (UACC-62 [3]): 93.2%; growth at 10 µM (NCI-H522 [4]): 4.69%; GI50 (786-0): 6.47 µM; GI50 (NCI-H23 [5]): 6.67 µM; GI50 [6]: 7.26 µM; growth at 10 µM (Malme-3M [7]): 116%; GI50 (SR): 4 µM; growth at 10 µM (SF-268): 48.5%; GI50 (Malme-3M [8]): 6.9 µM; GI50 (UACC-62 [9]): 5.87 µM; growth at 10 µM [10]: 43.1%; growth at 10 µM (NCI-H23 [11]): 92.9%
